Laboratory results taken from ChEMBL document CHEMBL1121432, “Tricyclics with analgesic and antidepressant activity. 1. [[(Alkylamino)ethyl]thio]dibenz[b,f]oxepins and 10,11-dihydro derivatives” (1980).

Experiments:
Assay type in all cases: functional
[1] = system: Mus musculus; test: Delay in response to noxious heat stimuli in mice by tail flick method after subcutaneous administration; settings: sc
[2] = system: Mus musculus; test: Anticonvulsant activity to prevent pentamethylenetetrazole (MTZ) induced lethality in mice after oral administration
[3] = system: Mus musculus; test: Analgesic activity for the inhibition of phenylquinone induced writhing (PQW) after subcutaneous administration to mice; settings: sc
[4] = system: Mus musculus; test: Antipsychotic activity to prevent amphetamine induced lethality in mice after oral administration
Summary of the method: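 Male CD-1 mice in groups of ten, 18-28 g, dosed orally; controls got distilled water-Tween 80. d-Amphetamine sulfate 21 mg/kg sc 60 min post-drug, then aggregated five per wire cage at 80-84 °F. Dead mice replaced by marked untreated mice every 15 min. Deaths counted at 5 h post-amphetamine.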

[5] = system: Mus musculus; test: Antidepressant activity to prevent tetrabenazine induced ptosis (TBZ) in mice after intraperitoneal administration; settings: ip
[6] = system: Mus musculus; test: Tested for analgesic activity for the inhibition of phenylquinone induced writhing (PQW) after oral administration to mice
[7] = system: Mus musculus; test: Tested for antipsychotic activity to prevent amphetamine induced lethality in mice after intraperitoneal administration; settings: ip
Summary of the method: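 Male CD-1 mice in groups of ten, 18-28 g, dosed ip; controls got distilled water-Tween 80. d-Amphetamine sulfate 21 mg/kg sc 60 min later, then aggregated five per wire cage at 80-84 °F. Dead mice replaced by marked untreated mice every 15 min. Deaths counted at 5 h post-amphetamine.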

Row | SMILES | ED50 [1] | ED50 [2] | ED50 [3] | ED50 [4] | ED50 [5] | ED50 [6] | ED50 [7]
1 | c1ccc(CCNCCSC2Cc3ccccc3Oc3ccccc32)cc1 (stereo not given) | > 25 mg/kg | > 50 mg/kg | 9.3 mg/kg | 23 mg/kg | > 20 mg/kg | – | –
2 | CNCCSC1=Cc2ccccc2Oc2ccc(SC)cc21 | > 25 mg/kg | > 50 mg/kg | < 25 mg/kg | > 20 mg/kg | 6.1 mg/kg | – | –
3 | O=C(c1ccc(F)cc1)C1CCN(CCSC2Cc3ccccc3Oc3ccccc32)CC1 (stereo not given) | > 25 mg/kg | > 50 mg/kg | 10.9 mg/kg | > 20 mg/kg | > 20 mg/kg | 9.5 mg/kg | –
4 | CN(C)CCSC1Cc2ccccc2Oc2ccc(F)cc21 (stereo not given) | 7.9 mg/kg | 52.3 mg/kg | – | > 20 mg/kg | 2 mg/kg | – | –
5 | CSc1ccc2c(c1)C(SCCN(C)C)Cc1ccccc1O2 (stereo not given) | > 25 mg/kg | > 50 mg/kg | 10.4 mg/kg | > 20 mg/kg | 16 mg/kg | – | –
6 | C#CCN(C)CCSC1=Cc2ccccc2Oc2ccccc21 | > 25 mg/kg | > 50 mg/kg | 25 mg/kg | – | 12.2 mg/kg | – | –
7 | CN1C(=O)CN=C(c2ccccc2)c2cc(Cl)ccc21 [DIAZEPAM] | – | 1.4 mg/kg | – | > 20 mg/kg | – | – | –
8 | C1=C(SCCN2CCOCC2)c2ccccc2Oc2ccccc21 | > 25 mg/kg | > 50 mg/kg | > 25 mg/kg | – | – | – | –
9 | c1ccc2c(c1)CC(SCCN1CCOCC1)c1ccccc1O2 (stereo not given) | > 25 mg/kg | > 50 mg/kg | < 25 mg/kg | > 20 mg/kg | > 20 mg/kg | – | –
10 | CCN(CC)CCSC1Cc2ccccc2Oc2ccc(Cl)cc21 (stereo not given) | > 25 mg/kg | > 50 mg/kg | 14.8 mg/kg | – | > 20 mg/kg | – | –
11 | CN(C)CCCN1c2ccccc2CCc2ccccc21 [IMIPRAMINE] | > 25 mg/kg | 50 mg/kg | 11 mg/kg | > 20 mg/kg | 1.3 mg/kg | – | –
12 | CCN(CC)CCSC1Cc2ccccc2Oc2ccccc21 (stereo not given) | > 25 mg/kg | > 50 mg/kg | 6.9 mg/kg | > 20 mg/kg | > 20 mg/kg | – | –
13 | CCNCCSC1Cc2ccccc2Oc2ccccc21 (stereo not given) | > 25 mg/kg | > 50 mg/kg | 6.6 mg/kg | – | 20 mg/kg | – | –
14 | CNCCSC1Cc2ccccc2Oc2ccc(SC)cc21 (stereo not given) | > 25 mg/kg | 50 mg/kg | 6.4 mg/kg | > 20 mg/kg | 12.7 mg/kg | – | –
15 | C1=C(SCCNCCc2ccccc2)c2ccccc2Oc2ccccc21 | > 25 mg/kg | > 50 mg/kg | 13.6 mg/kg | > 20 mg/kg | > 20 mg/kg | – | –
16 | CNCCSC1=Cc2ccccc2Oc2ccc(F)cc21 [FLURADOLINE] | 11.3 mg/kg | > 50 mg/kg | – | > 50 mg/kg | 0.32 mg/kg | 24.7 mg/kg | –
17 | CN(CCSC1=Cc2ccccc2Oc2ccccc21)CC1CC1 | > 25 mg/kg | > 50 mg/kg | 6 mg/kg | – | > 20 mg/kg | – | –
18 | CCN(C)CCSC1=Cc2ccccc2Oc2ccccc21 | > 25 mg/kg | > 50 mg/kg | 25 mg/kg | – | 20 mg/kg | – | –
19 | CNCCSC1Cc2ccccc2Oc2ccccc21 (stereo not given) | 11.6 mg/kg | 50 mg/kg | 4.8 mg/kg | > 20 mg/kg | 0.9 mg/kg | – | –
20 | CNCCSC1=Cc2ccccc2Oc2ccc(Cl)cc21 | > 25 mg/kg | > 50 mg/kg | 16 mg/kg | > 20 mg/kg | 5.9 mg/kg | – | –
21 | CC(C)=CCN1CC[C@]2(C)c3cc(O)ccc3C[C@H]1[C@H]2C [(+)-PENTAZOCINE] | 14.6 mg/kg | > 25 mg/kg | 2.4 mg/kg | > 20 mg/kg | – | – | –

Row | SMILES | ED50 [1] | ED50 [2] | ED50 [3] | ED50 [4] | ED50 [5] | ED50 [6] | ED50 [7]
22 | CSc1ccc2c(c1)C(SCCN(C)C)=Cc1ccccc1O2 | 14.1 mg/kg | > 50 mg/kg | 5.3 mg/kg | > 20 mg/kg | 9.4 mg/kg | – | –
23 | CN(C)CCSC1Cc2ccccc2Oc2ccccc21 (stereo not given) | > 25 mg/kg | 50 mg/kg | > 25 mg/kg | > 20 mg/kg | – | – | –
24 | CNCCSC1=Cc2ccccc2Oc2ccccc21 | 11.6 mg/kg | 50 mg/kg | – | – | – | – | > 20 mg/kg
25 | CN(C)CCSC1=Cc2ccccc2Oc2ccc(F)cc21 | 23.9 mg/kg | > 50 mg/kg | 10.3 mg/kg | > 20 mg/kg | – | – | –
26 | CCN(CC)CCSC1=Cc2ccccc2Oc2ccc(SC)cc21 | > 25 mg/kg | > 50 mg/kg | > 25 mg/kg | > 20 mg/kg | > 20 mg/kg | – | –
27 | CN(C)CCCN1c2ccccc2Sc2ccc(Cl)cc21 [CHLORPROMAZINE] | – | > 50 mg/kg | – | 2.8 mg/kg | – | – | –
28 | CSc1ccc2c(c1)C(SCCN(C(C)C)C(C)C)=Cc1ccccc1O2 | > 25 mg/kg | > 50 mg/kg | > 25 mg/kg | – | 25 mg/kg | – | –
29 | CCN(CC)CCSC1=Cc2ccccc2Oc2ccccc21 | > 25 mg/kg | > 50 mg/kg | 25 mg/kg | > 20 mg/kg | > 20 mg/kg | – | –
30 | CNCCSC1Cc2ccccc2Oc2ccc(Cl)cc21 (stereo not given) | 22.4 mg/kg | < 50 mg/kg | 5.3 mg/kg | > 20 mg/kg | 1.5 mg/kg | 11.3 mg/kg | –
31 | CN(C)CCSC1=Cc2ccccc2Oc2ccc(Cl)cc21 | > 25 mg/kg | > 50 mg/kg | > 25 mg/kg | > 20 mg/kg | > 20 mg/kg | – | –
32 | CNCCSC1Cc2ccccc2Oc2ccc(F)cc21 (stereo not given) | 5.1 mg/kg | 31.6 mg/kg | – | > 20 mg/kg | 0.8 mg/kg | – | –
33 | CN(C)CCSC1Cc2ccccc2Oc2ccc(Cl)cc21 (stereo not given) | > 25 mg/kg | 30 mg/kg | < 25 mg/kg | – | – | – | –
34 | CN1CC[C@]23c4c5ccc(O)c4O[C@H]2[C@@H](O)C=C[C@H]3[C@H]1C5 [MORPHINE] | – | > 25 mg/kg | 0.36 mg/kg | > 20 mg/kg | 8.1 mg/kg | – | –
35 | Br.CN1CCN(CCSC2Cc3ccccc3Oc3ccccc32)CC1 (stereo not given) | > 25 mg/kg | > 50 mg/kg | 6.3 mg/kg | – | > 20 mg/kg | – | –
36 | Fc1ccc2c(c1)C(SCCNCC1CC1)Cc1ccccc1O2 (stereo not given) | > 25 mg/kg | > 50 mg/kg | 10.7 mg/kg | > 20 mg/kg | > 20 mg/kg | – | –
37 | CN(C)CCSC1=Cc2ccccc2Oc2ccccc21 | > 25 mg/kg | 50 mg/kg | 5.8 mg/kg | > 20 mg/kg | 8.4 mg/kg | – | –
38 | Br.CCN(CC)CCSC1Cc2ccccc2Oc2ccc(SC)cc21 (stereo not given) | > 25 mg/kg | > 50 mg/kg | 25 mg/kg | > 20 mg/kg | > 20 mg/kg | – | –
39 | Fc1ccc2c(c1)C(SCCNCCc1ccccc1)Cc1ccccc1O2 (stereo not given) | > 25 mg/kg | > 50 mg/kg | > 10 mg/kg | > 20 mg/kg | – | – | –
40 | C=CCNCCSC1Cc2ccccc2Oc2ccc(F)cc21 (stereo not given) | > 25 mg/kg | > 50 mg/kg | 10.6 mg/kg | > 20 mg/kg | 3.5 mg/kg | – | –
41 | CCN(C)CCSC1=Cc2ccccc2Oc2ccc(SC)cc21 | > 25 mg/kg | > 50 mg/kg | 25 mg/kg | > 20 mg/kg | – | – | –
